# Assay outcomes deposited in PubChem BioAssay by several laboratories.
# Rows were chosen to be rich in hits. Some 4.3% of all compounds tested hit in one or more screens of this group.
# MC4R antag cAMP = human MC4R antagonism in cAMP assay. P32245. MC4R-expressing cells, MTII-stimulated cAMP, LANCE TR-FRET. inhibition, % at 6.5 µM. actives 0.48% (n = 360,000);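 active = inhibition above its plate's cutoff, the mean of tested wells on that plate plus 3 SD, cut at about 29% in these data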;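 also: 0% = Melanotan II alone and 100% = Melanotan II plus saturating MCL0020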
# Target sequence (P32245 whole entry, looked up): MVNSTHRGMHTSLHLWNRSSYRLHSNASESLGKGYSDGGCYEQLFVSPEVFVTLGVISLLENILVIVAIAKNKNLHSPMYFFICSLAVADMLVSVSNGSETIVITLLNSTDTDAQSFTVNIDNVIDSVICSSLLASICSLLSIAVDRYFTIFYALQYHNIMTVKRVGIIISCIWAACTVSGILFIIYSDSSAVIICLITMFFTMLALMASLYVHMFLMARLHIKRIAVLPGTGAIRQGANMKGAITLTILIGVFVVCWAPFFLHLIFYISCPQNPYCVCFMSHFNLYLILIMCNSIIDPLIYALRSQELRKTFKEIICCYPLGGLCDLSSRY
#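 Material: U2OS-MC4R stable cell line | Reagent: Melanotan II challenge after compound preincubation | Doses: One concentration, 6.5 µM nominal | Incubation: 30-min compound preincubation, 1-h Melanotan II challenge, 1-h detection, room temperature | Signal: TR-FRET cAMP assay | Replicates: One well per compound, no replicates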
# HTR2A ag = mouse HTR2A agonism via beta-arrestin recruitment; P35363; CHO-K1 mHTR2A beta-arrestin complementation, luminescence; percent of 30 µM serotonin response; activation, % at 7.6 µM; actives 0.66% (n = 360,000);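 active = activation above a run cutoff, the mean activation of all tested compounds plus 3 SD, cut at about 14% in these data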;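 also: 0% = plate median of compound wells and 100% = 30 µM serotonin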
# TAAR1 antagonist = antagonists of human TAAR1. AID 624466. CHO RD-HGA16 TAAR1, Fluo-8 calcium fluorescence, antagonist. actives 1.5% (n = 360,000). inhibition, % at 3 µM. Q96RJ0;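 active = inhibition above a per-plate cutoff, the mean inhibition of test compounds on that plate plus 3 SD, cut at about 49% in these data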;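 also: 0% = DMSO plus EC80 beta-PEA response and 100% = DMSO alone without agonist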
#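 Test system – hTAAR1-expressing CHO RD-HGA16 cells, Gα16-coupled · Also added – β-PEA at EC80 concentration, post-compound challenge · Compound – 3 µM, single point · Incubation – dye loading 75 min at 37 °C, then 30 min room temperature · Measured by – Fluo-8 intracellular calcium dye fluorescence, real-time kinetic reads · Benchmarks – vehicle and agonist controls · Replicates – singlicate, one well per test compound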
# B2AR ag = activates human beta-2 adrenergic receptor causing internalization | Am2.2-beta2AR cells, FAP receptor internalization, flow cytometry | response, % (concentration not given with the values) | actives 0.43% (n = 340,000) | AID 504454;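 active = response above a set limit, near 3 SD of response in nonfluorescent compounds, cut at about 42% in these data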
# MC4R barr agon = activates human MC4R beta-arrestin recruitment | P32245 | U2OS MC4R beta-arrestin complementation, luminescence; percent of melanotan II response, DMSO zero | activation, % at 8.9 µM | actives 0.98% (n = 360,000);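 active = activation above a per-plate cutoff, the mean activation of sample wells on that plate plus 3 SD, cut at about 8% in these data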
# TAAR1 agonist = agonists of human TAAR1. Q96RJ0. CHO RD-HGA16 TAAR1, Fluo-8 calcium fluorescence; vehicle wells 0%, saturating PEA agonist 100%. activation, % at 3 µM. actives 0.99% (n = 360,000). AID 624467;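 active = activation above the mean activation of all test compounds in the run plus 3 SD, cut at about 38% in these data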
#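 System: CHO-derived RD-HGA16 cells with stable Gα16 and human TAAR1. Times: 17-24 h plating, Fluo-8 75 min 37 °C, 30 min RT. Measured by: calcium-sensitive Fluo-8 signal, excitation 470-495, emission 515-575 nm. Read-out basis: % activation relative to PEA EC100 response. Control set: DMSO and PEA EC100. Repeats: no replicates (n 1).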
# Numbers without * were called inactive; · = no result given.
SMILES,MC4R antag cAMP,HTR2A ag,TAAR1 antagonist,B2AR ag,MC4R barr agon,TAAR1 agonist
COC(=O)N/N=C/c1cn(CCOc2ccc(OC)cc2)c2ccccc12,12,7,50*,-19,0,1
CCOC(=O)c1ccc(NC(=O)OC[C@@H]2CSCCS(=O)(=O)N2)cc1,·,·,7,·,·,17
O=C(N[C@H](C(=O)N1CCC[C@H]1C(=O)NC1CCCC1)C1CCCCC1)c1ccc(Cl)c(Cl)c1,·,·,-16,·,·,-3
O=S(=O)(c1ccc(-c2nnc(SCc3nnc(-c4ccccc4)o3)o2)cc1)N1CCCC1,5,-2,6,0,-1,11
CCN=C1SC(C(=O)Nc2ccc(OC)cc2)CC(=O)N1CC (configuration not stated),-1,0,55*,6,2,24
O=C(Cn1c(=S)[nH]c2ccccc2c1=O)NCCc1ccccc1,12,0,-16,-8,-2,38*
Cc1[nH]c2ccccc2c1C(=O)CSc1nc2ccccc2[nH]1,0,1,55*,0,2,14
CCOC(=O)Nc1ccc(OC(=O)Oc2ccc(NC(=O)OCC)cc2)cc1,-6,5,-17,-2,9.5*,-1
COc1cc2[nH]c3c(N4CCN(c5ccc(Cl)cc5)CC4)ncnc3c2cc1OC,20,5,12,12,12*,14
COC(=O)c1ccc2c(=O)n(CCCCCC(=O)NC3CCCCC3)c(=O)[nH]c2c1,·,·,12,·,·,0
CC(OC(=O)c1ccc(O)cc1)C(=O)Nc1ccc(Oc2ccccc2)cc1 (configuration not stated),10,-10,49*,-5,2,3
Cc1cc2cc(C=O)c(Cl)nc2cc1C,-25,2,10,48*,-1,1
Cc1ccc(-c2nc3sc4c(N)ncnc4c3c3c2CCCC3)cc1,6,-2,-15,8,8.4*,3
COc1ccc(NC(=O)CCNC(=O)c2ccco2)cc1S(=O)(=O)N(C)C,6,-3,4,-5,-1,3
COc1cc(C(C)=O)ccc1OCC(=O)Nc1ccc(C)c(S(=O)(=O)N2CCCCCC2)c1,10,6,77*,31,1,18
C=CCn1c(SCC(=O)c2ccc(O)c(O)c2)nnc1-c1cccc(OC)c1,10,1,8,-3,0,8
COCCN(Cc1nc2ccccc2c(=O)[nH]1)C(=O)COc1cccc(C(C)=O)c1,5,0,3,2,-2,9
COc1ccccc1CNC(=O)COC(=O)c1ccc(-n2cnnn2)cc1,6,12,-6,-4,-3,1
COc1ccc(CNC(=O)COC(=O)CCn2c(C)csc2=O)cc1OC,-3,0,-7,5,-3,1
C[C@H](CO)N1C[C@H](C)[C@@H](CN(C)Cc2ccc(Cl)c(Cl)c2)OCc2cnnn2CCCC1=O,8,-4,11,·,-1,5
C#CCN1CC(COc2ccccc2)OCCS1(=O)=O (configuration not stated),·,·,1,·,·,2
O=C(CSc1nc(Cc2ccccc2)nc2ccccc12)c1ccc2c(c1)OCCO2,-4,19*,8,9,0,5
COc1cc(/C=N/NC(=O)c2cccc(NC(=O)c3ccccc3C)c2)ccc1O,-2,0,61*,9,0,15
O=C(COc1ccccc1-c1ccccc1)Nc1ccc(S(=O)(=O)NCc2ccco2)cc1,6,0,61*,-2,8,9
CCN=C(Nc1ccc2c(c1)OCO2)SC1CC(=O)N(c2ccc(OC)cc2)C1=O (configuration not stated),3,2,50*,14,2,13
SMILES,MC4R antag cAMP,HTR2A ag,TAAR1 antagonist,B2AR ag,MC4R barr agon,TAAR1 agonist
CCOC(=O)N1CCN(CCC(=O)c2ccc(Cl)cc2)CC1,14,6,-6,2,-3,37*
CC(C)Cc1nc2oc3c(NCCCN4CCOCC4)ncnc3c2c2c1CCC2,14,-21,-1,8,1,4
COc1ccc(CN2C[C@H](Cc3ccccc3)[C@@H](CC(=O)Nc3ccccc3)C2=O)cc1,·,·,28,-3,·,8
CCOC(=O)c1[nH]c(C)c(C(=O)OCC(=O)N(C)C2CCS(=O)(=O)C2)c1C (configuration not stated),7,3,-9,2,8.3*,2
Cc1cc(N/N=C/c2ccc(Cl)cc2)nc(NCc2ccccc2)n1,4,-9,34,12,0,40*
CC(C)N1C(=O)/C(=C\c2nc3ccccc3c(=O)n2-c2ccccc2)c2ccccc21,1,5,29,38,1,5
O=C(c1ccc(NC(=O)C(c2ccccc2)c2ccccc2)cc1)c1ccc(C(=O)O)c(C(=O)O)c1,1,-3,13,-1,1,1
Cn1cnnc1SCc1ccc(C(=O)N=Nc2c(O)n(Cc3ccc(Cl)cc3)c3ccccc23)cc1,2,-4,24,7,-1,10
Cc1ccc(C(=O)Nc2ccc(OCc3ccccc3)cc2)cc1[N+](=O)[O-],-4,-3,23,0,9.5*,3
COc1ccc(CCCNC(=O)C2(C)Cc3c(-c4ccc(C(N)=O)cc4)ccnc3O2)cc1 (configuration not stated),16,8,48,·,-1,11
Cc1cc(-c2nnc3n2N=C(c2ccc(-c4ccccc4)cc2)CS3)n[nH]1,13,-4,36,0,9.3*,45*
CC(C)NCc1cc(Br)ccc1OCc1ccccc1,6,-7,15,-1,1,43*
COC(=O)c1cc2c(c3c4cc(OC)ccc4n(S(=O)(=O)c4cccc(C)c4)c13)C(=O)N(Cc1ccc(C(F)(F)F)cc1)C2,·,·,-18,·,·,-1
CC(=O)c1ccc(OC(C)C)c(CSC(=N)N)c1,5,-6,-9,-6,2,30
CN1C(=S)N(c2cccnc2)C(=O)/C1=C\c1ccc(C(C)(C)C)cc1,8,-3,5,22,-1,8
O=C(CNc1ccc2c(c1)OCO2)N/N=C\c1cn(Cc2ccccc2)c2ccccc12,13,-5,-16,9,2,1
CCN1/C(=C/C=C/c2oc3ccc(-c4ccccc4)cc3[n+]2CC)Oc2ccc(-c3ccccc3)cc21,11,3,105*,·,8,531*
Cc1ccc(NC(=O)COc2ccccc2CNC(C)(C)CC(C)(C)C)cc1,4,-3,-3,19,3,46*
CCOC(=O)C1CCCN(CC(O)COc2ccc(OC)cc2C(C)(C)C)C1 (configuration not stated),4,-4,48,11,2,39*
CN(C)c1cccc(F)c1C(=O)NC(=O)Nc1ccc(Cl)cc1,-18,-8,-5,-6,-3,4
